Measurements: publication PMC4245150 (Organometallics, 2014)

What was measured:
PKCι-par6 = PKCι-par6 in vitro; cited from earlier work
A498 = assay: XTT cell viability assay, A498; type: cell-based, human
DU145 = assay: XTT cell viability assay, DU145; type: cell-based, human
How it was run: (§1)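 Cells kept in RPMI-1640 with 10% FBS, 1% NEAA and PenStrep at 37 °C, 5% CO2. Seeded at 5000 cells/well in phenol-red-free, antibiotic-free RPMI (10% FBS, 2 mM L-glutamine) and grown 24 h. Test compound was dissolved in 1% DMSO, diluted in water and added at 0.1–200 μM final for 24 or 72 h. XTT was added at 0.3 mg/mL for 4 h, and A450 read. IC50 is the concentration halving proliferation against untreated cells, from ≥2 independent experiments in triplicate.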

PC3 = assay: XTT cell viability assay, PC3; type: cell-based, human
Caki-1 = assay: XTT cell viability assay, Caki-1; type: cell-based, human
How it was run: as §1

UO31 = assay: XTT cell viability assay, UO31; type: cell-based, human
How it was run: as §1

HEK-293T = assay: XTT cell viability assay, HEK-293T; type: cell-based, human; settings: HEK-293T (nontumorigenic)
How it was run: as §1, with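 “HEK-293 cells kept” for “Cells kept”, “in DMEM” for “in RPMI-1640”, “antibiotic-free DMEM” for “antibiotic-free RPMI”, “and dosed” for “and added”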

plasmid (pBR322) DNA = assay: electrophoresis mobility shift assay with plasmid DNA; type: binding; settings: metal/DNAbp ratios 0.25-2.0, 37 °C, 20 h, pH 7.39
How it was run: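 pBR322 DNA (20 μg/mL) in 5 mM Tris/HCl, 50 mM NaClO4, pH 7.39 incubated with test compound ([…] metal complex/DNAbp) for 20 h at 37 °C in the dark; free DNA and cisplatin-treated DNA as controls. Samples run on 1% agarose gel, 1.5 h at 80 V in Tris-acetate/EDTA, stained 30 min with GelRed.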

CT-DNA = settings: physiological pH / pH 7; cited from earlier work
PI3 kinases = assay: HotSpot kinase assay, lipid PI3 kinases; type: biochemical; settings: IC50 values only plotted in Figure 8
panel of 30 kinases = assay: HotSpot kinase assay, panel of 30 nonlipid kinases; type: biochemical; settings: even at concentrations of 100 μM

Row | Structure (SMILES) | IC50 (PKCι-par6) [µM] | IC50 (A498; A498, 24 h incubation) [µM] | IC50 (A498; A498, 72 h incubation) [µM] | IC50 (DU145; DU145, 24 h incubation) [µM] | IC50 (DU145; DU145, 72 h incubation) [µM] | IC50 (PC3; PC3, 24 h incubation) [µM] | IC50 (PC3; PC3, 72 h incubation) [µM] | IC50 (Caki-1; Caki-1, 24 h incubation) [µM] | IC50 (Caki-1; Caki-1, 72 h incubation) [µM] | IC50 (UO31; UO31, 24 h incubation) [µM] | IC50 (UO31; UO31, 72 h incubation) [µM] | IC50 (HEK-293T; 24 h incubation) [µM] | IC50 (HEK-293T; 72 h incubation) [µM] | effect on electrophoretic mobility of plasmid forms (plasmid (pBR322) DNA) | interaction with CT-DNA (CT-DNA) | inhibition of PI3 kinase family (PI3 kinases) | inhibition of enzymatic activity of 30 kinases (panel of 30 kinases)
1 | OC[C@H]1O[C@H]([S-])[C@H](O)[C@@H](O)[C@@H]1O.[Au+] [aurothioglucose] | ~1 |  |  |  |  |  |  |  |  |  |  |  |  |  |  |  | 
2 | COc1ccc(C[C]2([Ti+2][C]3(Cc4ccc(OC)cc4)C=CC=C3)C=CC=C2)cc1.[Cl-].[Cl-] [Titanocene Y] |  | > 200 | > 29.6 | > 200 | 55.2 ± 7.9 | > 200 | 58.1 ± 11.2 | > 200 | 29.4 ± 4.2 | > 200 | > 200 | > 200 | > 200 |  |  |  | 
3 | O=C(O)C[P+]([Au-][Cl])(c1ccccc1)c1ccccc1 [compound 6, [HOC(O)CH2PPh2AuCl]] |  | 58 ± 11 | 43 ± 4.9 | 34.7 ± 1.8 | 31.3 ± 3.1 | 38.2 ± 2.2 | 30.2 ± 4.2 | 33.8 ± 2.1 | 23 ± 4.1 | 27.3 ± 2.7 | 5.2 ± 1.6 | 36.5 ± 3.3 | 9.7 ± 2.5 | does not affect the mobility of the faster-running supercoiled form |  |  | 
4 | [Cl-].[Cl-].[Ti+4].c1cc[cH-]c1.c1cc[cH-]c1 [titanocene dichloride] |  | > 200 | > 200 | > 200 | > 200 | > 200 | > 200 | > 200 | > 200 | > 200 | > 200 | > 200 | > 200 |  | does not interact with CT-DNA | inhibits exclusively protein kinases of the PI3 kinase family at nanomolar concentrations | did not inhibit the enzymatic activity to levels of 50% or below
5 | O=C(O)CC([S-])C(=O)O.[Au+] (stereo not shown) [aurothiomalate] | ~1 |  |  |  |  |  |  |  |  |  |  |  |  |  |  |  | 
6 | N.N.[Cl][Pt][Cl] [cisplatin] |  | 74.7 ± 6 | 37.2 ± 4.6 | 44.5 ± 0.33 | 12.1 ± 3.9 | 92 ± 18 | 14 ± 2.3 | 68.8 ± 0.14 | 29 ± 4.1 | > 100 | 8.9 ± 2.7 | 64.4 ± 7.9 | 3.2 ± 0.13 | decrease in mobility of the CCC form and an increase in mobility of the OC form |  |  | 
